Assay [1] deals with Mast/stem cell growth factor receptor Kit (Homo sapiens, UniProt P10721). Put plainly: Inhibition of human KIT (I571 to D952 residues) expressed in bacterial expression system by KINOMEScan assay.
In assay [2] the target is Tyrosine-protein kinase JAK3 (Homo sapiens) (UniProt P52333). Nature of the assay: Inhibition of human JAK3 JH1 catalytic domain (I781 to S1124 residues) expressed in mammalian expression system assessed as residual activity at 100 nM by KINOMEScan assay relative to control. A digest of the protocol: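 DiscoveRx KINOMEscan competition binding against ATP sites in a 97-kinase panel, with compound at 100 nM. Binding reported as % of control.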

Assay [3] is described as follows: Antiproliferative activity against human MDA-MB-231 cells after 72 hrs by MTT assay. The format is functional, cell-based. The note with it: MDA-MB-231, 72 h. A general note: Tetrazolium dyes change colour on reduction, which living cells bring about.
For the next assay, the target named is Histone deacetylase 2 (Homo sapiens, UniProt Q92769). Put plainly: Inhibition of full length human recombinant C-terminal GST-tagged HDAC2 (1 to 488 residues) expressed in insect cells preincubated with enzyme followed by fluorogenic Arg-His-Lys-Lys(Ac)-AMC substrate addition measured after 2 hrs by fluorescence assay.
Assay [4] deals with MOLM-14. Put plainly: Induction of apoptosis in human MOLM14 cells assessed as live cells at 1.5 uM after 48 hrs by Annexin-V FITC/propidium iodide staining based flow cytometry (reference value: 94 to 94.1%). The assay is classed as functional. For orientation: In flow cytometry, cells or beads pass a laser one at a time.
The test system of assay [5] is Mast/stem cell growth factor receptor Kit (Homo sapiens), P10721 [V559D,T670I]. Nature of the assay: Inhibition of human KIT (Y545 to D952 residues) V559D/T670I double mutant expressed in bacterial expression system assessed as residual activity at 100 nM by KINOMEScan assay relative to control. A digest of the protocol:
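Done by DiscoveRx as an ATP-site binding panel covering 97 kinases across the kinome. It measures binding rather than inhibition of phosphate transfer. The compound was tested at 100 nM, and the result is expressed as percent of control binding.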

For assay [6], the target named is Histone deacetylase 3/Nuclear receptor corepressor 2 (HDAC3/NCoR2) (Homo sapiens, UniProt O15379). Put plainly: Inhibition of full length human recombinant C-terminal His-tagged HDAC3 (1 to 428 residues)/N-terminal GST-tagged NCOR2 (395 to 489 residues) expressed in insect cells preincubated with enzyme followed by fluorogenic Arg-His-Lys-Lys(Ac)-AMC substrate addition measured after 2 hrs by fluorescence assay.

The target in assay [7] is Mast/stem cell growth factor receptor Kit (Homo sapiens, UniProt P10721, T670I/V559D). Nature of the assay: Inhibition of human KIT (Y545 to D952 residues) V559D/T670I double mutant expressed in bacterial expression system by KINOMEScan assay.
Assay [8] deals with MOLM-14. Nature of the assay: Induction of apoptosis in human MOLM14 cells assessed as necrotic cells at 0.75 uM after 48 hrs by Annexin-V FITC/propidium iodide staining based flow cytometry (reference value: 0.1%). The assay is classed as functional. In a few lines: (§1)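 MOLM-14 cells treated 48 h at the stated concentrations; doxorubicin as positive control. Stained with Annexin V-FITC and propidium iodide and analysed by flow cytometry (at least 10,000 events). Gated quadrants: Annexin V−/PI− viable, Annexin V+/PI− early apoptotic, Annexin V+/PI+ late apoptotic.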

In assay [9] the target is T1, Protein deacetylase HDAC6 (Homo sapiens) (UniProt Q9UBN7).
T1 sequence (whole entry): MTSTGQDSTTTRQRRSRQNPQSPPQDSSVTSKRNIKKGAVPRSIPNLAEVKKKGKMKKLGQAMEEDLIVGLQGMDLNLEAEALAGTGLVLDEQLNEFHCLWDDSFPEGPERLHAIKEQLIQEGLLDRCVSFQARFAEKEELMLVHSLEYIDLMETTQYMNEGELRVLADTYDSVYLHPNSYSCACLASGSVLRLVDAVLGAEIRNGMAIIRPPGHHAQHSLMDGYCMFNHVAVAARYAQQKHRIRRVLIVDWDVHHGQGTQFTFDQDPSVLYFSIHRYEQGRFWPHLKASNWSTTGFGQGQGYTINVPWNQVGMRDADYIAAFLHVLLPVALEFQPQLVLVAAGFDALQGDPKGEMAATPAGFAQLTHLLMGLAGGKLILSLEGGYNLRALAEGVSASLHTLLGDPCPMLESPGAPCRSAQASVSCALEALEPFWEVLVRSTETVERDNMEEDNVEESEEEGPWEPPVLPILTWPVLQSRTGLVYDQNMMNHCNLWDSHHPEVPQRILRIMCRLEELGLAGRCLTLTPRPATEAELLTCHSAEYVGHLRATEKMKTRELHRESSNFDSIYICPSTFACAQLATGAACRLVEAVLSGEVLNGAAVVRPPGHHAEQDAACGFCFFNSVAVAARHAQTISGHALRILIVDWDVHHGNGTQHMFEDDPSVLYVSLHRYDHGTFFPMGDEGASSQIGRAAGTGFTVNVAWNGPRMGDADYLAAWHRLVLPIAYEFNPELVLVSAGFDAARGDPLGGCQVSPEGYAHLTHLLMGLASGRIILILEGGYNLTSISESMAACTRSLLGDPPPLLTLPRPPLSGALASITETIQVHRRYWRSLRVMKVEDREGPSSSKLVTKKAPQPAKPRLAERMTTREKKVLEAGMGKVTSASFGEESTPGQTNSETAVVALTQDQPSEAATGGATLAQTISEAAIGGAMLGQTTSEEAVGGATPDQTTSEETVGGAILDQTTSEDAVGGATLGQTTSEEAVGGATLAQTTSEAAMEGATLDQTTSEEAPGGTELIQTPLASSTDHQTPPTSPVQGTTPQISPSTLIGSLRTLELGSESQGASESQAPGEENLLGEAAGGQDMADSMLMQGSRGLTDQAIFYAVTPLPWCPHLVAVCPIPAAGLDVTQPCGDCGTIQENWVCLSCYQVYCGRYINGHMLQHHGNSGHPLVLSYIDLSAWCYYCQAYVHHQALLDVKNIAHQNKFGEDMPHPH
Nature of the assay: Inhibition of HDAC6 in HEL 92.1.7 cells harboring JAK2 V617F mutant assessed as increase in acetylated tubulin level at 0.1 uM after 1 hr by immunoblot method. The assay is classed as cell-based. In a few lines: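 HEL92.1.7 cells seeded at 5x10^5/mL and treated 1 h at 0, 0.1, 0.5 and 1 μM. Lysed in RIPA with phosphatase/protease inhibitors, run on 10% SDS-PAGE and blotted to PVDF. Probed for acetyl-tubulin, acetyl-H3 (Lys9/Lys14), p-JAK2 (Y1007/1008) and p-STAT5 (Tyr694); membranes re-probed for tubulin, H3, JAK2 and STAT5. Quantified by densitometry.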
(Immunoblotting shows a protein as a band on a membrane.)

Assay [10] has as its system MOLM-14. Nature of the assay: Induction of apoptosis in human MOLM14 cells assessed as live cells at 3 uM after 48 hrs by Annexin-V FITC/propidium iodide staining based flow cytometry (reference value: 94 to 94.1%). The assay is classed as functional. In a few lines: as §1

Activity calls are given as the source filed them. The calls are words filed in the database; no cut-off is given here.

Chain of Mast/stem cell growth factor receptor Kit (Homo sapiens, UniProt P10721) (P10721 whole entry, the tested form may be a part): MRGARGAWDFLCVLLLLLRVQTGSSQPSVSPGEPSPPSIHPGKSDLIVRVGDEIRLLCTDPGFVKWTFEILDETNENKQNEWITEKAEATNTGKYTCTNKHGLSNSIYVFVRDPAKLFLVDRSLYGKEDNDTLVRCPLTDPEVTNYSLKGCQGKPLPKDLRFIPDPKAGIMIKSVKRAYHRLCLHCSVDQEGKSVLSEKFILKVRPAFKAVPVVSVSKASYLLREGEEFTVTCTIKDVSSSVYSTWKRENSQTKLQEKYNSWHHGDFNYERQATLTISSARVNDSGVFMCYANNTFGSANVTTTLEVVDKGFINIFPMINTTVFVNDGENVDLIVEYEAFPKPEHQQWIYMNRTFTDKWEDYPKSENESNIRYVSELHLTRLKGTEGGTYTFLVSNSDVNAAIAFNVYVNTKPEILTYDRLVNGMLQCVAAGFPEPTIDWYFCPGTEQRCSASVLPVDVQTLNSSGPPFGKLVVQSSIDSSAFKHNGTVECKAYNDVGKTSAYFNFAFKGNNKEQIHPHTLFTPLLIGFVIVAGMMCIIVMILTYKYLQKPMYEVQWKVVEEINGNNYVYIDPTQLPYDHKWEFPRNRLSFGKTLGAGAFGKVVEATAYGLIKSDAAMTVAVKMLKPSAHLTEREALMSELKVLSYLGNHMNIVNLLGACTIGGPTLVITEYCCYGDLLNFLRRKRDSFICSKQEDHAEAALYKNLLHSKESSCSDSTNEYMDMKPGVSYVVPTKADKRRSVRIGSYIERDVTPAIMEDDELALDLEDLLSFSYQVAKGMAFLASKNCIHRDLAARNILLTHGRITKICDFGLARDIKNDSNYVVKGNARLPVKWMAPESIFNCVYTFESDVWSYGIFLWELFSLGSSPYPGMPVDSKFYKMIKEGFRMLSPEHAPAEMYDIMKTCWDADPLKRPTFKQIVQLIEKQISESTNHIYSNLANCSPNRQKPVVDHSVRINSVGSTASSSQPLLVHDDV
Chain of Histone deacetylase 2 (Q92769 whole entry, the tested form may be a part): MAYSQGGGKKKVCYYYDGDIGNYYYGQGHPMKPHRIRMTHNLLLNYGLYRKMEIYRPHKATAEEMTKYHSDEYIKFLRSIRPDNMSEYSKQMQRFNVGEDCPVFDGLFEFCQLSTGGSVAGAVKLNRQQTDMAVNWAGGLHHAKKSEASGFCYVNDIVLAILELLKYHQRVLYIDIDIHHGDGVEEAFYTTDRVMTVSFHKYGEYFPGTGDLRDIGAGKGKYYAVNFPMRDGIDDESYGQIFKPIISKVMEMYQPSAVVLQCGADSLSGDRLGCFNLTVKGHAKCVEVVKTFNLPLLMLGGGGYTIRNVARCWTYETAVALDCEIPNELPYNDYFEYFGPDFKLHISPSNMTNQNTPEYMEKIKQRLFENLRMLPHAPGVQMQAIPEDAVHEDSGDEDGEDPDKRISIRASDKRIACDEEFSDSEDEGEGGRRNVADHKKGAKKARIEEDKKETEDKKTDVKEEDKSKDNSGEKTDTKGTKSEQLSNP
Chain of Histone deacetylase 3/Nuclear receptor corepressor 2 (HDAC3/NCoR2) (O15379 whole entry, the tested form may be a part): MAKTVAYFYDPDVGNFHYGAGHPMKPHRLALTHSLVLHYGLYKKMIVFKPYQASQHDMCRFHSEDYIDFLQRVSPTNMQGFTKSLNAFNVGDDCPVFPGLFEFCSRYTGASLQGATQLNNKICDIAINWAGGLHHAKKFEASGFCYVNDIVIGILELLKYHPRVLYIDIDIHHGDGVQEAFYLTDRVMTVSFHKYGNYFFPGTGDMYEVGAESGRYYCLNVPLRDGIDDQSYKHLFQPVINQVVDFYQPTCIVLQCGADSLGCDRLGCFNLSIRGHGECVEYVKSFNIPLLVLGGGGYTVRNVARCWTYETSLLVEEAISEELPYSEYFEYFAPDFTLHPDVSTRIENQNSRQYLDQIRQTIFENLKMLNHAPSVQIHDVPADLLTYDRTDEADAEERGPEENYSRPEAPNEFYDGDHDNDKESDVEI
Chain of Histone deacetylase 3/Nuclear receptor corepressor 2 (HDAC3/NCoR2) (Q9Y618 whole entry, further chain, the tested form may be a part): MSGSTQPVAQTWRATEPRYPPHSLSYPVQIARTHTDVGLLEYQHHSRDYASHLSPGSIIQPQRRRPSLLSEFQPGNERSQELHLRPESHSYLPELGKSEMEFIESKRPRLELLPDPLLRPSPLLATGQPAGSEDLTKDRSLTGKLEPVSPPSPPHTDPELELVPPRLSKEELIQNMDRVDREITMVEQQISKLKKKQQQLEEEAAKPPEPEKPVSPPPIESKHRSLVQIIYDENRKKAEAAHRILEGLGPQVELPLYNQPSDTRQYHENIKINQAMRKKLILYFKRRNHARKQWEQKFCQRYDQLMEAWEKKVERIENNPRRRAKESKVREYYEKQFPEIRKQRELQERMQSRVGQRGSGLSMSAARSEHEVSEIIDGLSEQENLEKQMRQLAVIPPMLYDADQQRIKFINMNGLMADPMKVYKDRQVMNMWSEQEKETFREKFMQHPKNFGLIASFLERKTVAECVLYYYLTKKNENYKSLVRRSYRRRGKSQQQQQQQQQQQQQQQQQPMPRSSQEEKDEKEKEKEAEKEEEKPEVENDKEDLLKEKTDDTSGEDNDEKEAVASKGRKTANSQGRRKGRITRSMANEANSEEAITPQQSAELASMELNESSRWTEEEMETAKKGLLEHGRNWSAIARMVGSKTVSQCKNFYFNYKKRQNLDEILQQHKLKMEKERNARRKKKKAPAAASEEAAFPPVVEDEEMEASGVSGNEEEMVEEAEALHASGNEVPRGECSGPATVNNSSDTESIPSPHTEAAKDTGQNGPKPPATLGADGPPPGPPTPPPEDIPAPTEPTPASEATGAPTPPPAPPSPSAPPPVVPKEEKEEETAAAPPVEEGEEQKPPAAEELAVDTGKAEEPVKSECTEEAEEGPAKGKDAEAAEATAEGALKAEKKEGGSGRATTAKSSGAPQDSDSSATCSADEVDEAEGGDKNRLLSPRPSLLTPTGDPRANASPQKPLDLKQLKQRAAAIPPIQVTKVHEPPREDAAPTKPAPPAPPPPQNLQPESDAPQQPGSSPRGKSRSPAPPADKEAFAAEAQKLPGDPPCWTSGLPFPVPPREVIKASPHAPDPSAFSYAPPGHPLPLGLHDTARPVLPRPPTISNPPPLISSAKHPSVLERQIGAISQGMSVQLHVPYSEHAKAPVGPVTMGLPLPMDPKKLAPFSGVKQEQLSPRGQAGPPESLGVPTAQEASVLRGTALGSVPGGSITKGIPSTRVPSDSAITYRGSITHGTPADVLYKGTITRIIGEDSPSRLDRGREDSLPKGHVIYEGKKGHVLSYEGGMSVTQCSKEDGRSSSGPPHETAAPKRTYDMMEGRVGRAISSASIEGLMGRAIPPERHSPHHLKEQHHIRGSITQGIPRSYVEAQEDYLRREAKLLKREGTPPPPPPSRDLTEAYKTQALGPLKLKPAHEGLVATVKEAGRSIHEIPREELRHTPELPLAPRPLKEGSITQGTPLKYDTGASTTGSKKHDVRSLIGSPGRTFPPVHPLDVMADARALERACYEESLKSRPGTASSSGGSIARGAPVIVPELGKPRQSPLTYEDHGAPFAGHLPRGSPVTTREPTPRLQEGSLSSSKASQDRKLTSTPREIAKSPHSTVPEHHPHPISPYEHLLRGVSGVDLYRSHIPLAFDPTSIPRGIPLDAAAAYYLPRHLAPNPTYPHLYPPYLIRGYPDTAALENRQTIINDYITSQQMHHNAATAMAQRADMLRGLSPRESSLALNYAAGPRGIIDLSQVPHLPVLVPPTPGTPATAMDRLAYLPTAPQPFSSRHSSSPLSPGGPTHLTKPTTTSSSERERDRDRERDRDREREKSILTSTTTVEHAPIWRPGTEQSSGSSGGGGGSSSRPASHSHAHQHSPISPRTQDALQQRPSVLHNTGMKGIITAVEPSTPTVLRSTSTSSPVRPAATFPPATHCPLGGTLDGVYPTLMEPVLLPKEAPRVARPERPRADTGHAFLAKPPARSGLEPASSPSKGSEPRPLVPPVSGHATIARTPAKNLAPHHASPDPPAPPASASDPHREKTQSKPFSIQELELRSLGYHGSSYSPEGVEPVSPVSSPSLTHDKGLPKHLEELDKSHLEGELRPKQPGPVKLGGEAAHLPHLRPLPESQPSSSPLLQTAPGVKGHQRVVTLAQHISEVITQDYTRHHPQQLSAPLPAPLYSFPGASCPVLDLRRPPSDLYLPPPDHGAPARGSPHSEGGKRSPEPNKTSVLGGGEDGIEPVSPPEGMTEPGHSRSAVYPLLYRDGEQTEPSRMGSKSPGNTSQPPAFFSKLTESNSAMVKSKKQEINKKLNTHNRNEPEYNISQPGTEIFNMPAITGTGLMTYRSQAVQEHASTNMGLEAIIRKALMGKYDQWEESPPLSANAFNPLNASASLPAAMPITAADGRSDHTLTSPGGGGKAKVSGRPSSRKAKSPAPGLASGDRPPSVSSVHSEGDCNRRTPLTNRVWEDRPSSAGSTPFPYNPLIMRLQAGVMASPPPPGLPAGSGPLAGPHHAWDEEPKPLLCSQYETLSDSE
Chain of Mast/stem cell growth factor receptor Kit (Homo sapiens), P10721 [V559D,T670I] (P10721 whole entry V559D/T670I, the tested form may be a part): as the sequence (P10721 whole entry, the tested form may be a part) above, with V559D, T670I counted along it

One may read the IC50 as the concentration that gives 50% inhibition. As for `O=C(CCCCCCOc1ccc2cc1COC/C=C/COCc1cccc(c1)-c1ccnc(n1)N2)NO`, the IC50 in assay [1] was 1 to 10 µM; in [3] it was 1.43 µM; at Histone deacetylase 2, 0.049 µM; in assay [6], 2.17 µM; in assay [7], 1 to 10 µM. Moreover, the Activity is 7.9% in assay [2]; 74.1% in the assay with MOLM-14 [4]; 31% in assay [5]; 0% with MOLM-14 [8]; 29.9% with MOLM-14 [10]. Also, the inhibition result in assay [9] is “Active”.

The values are drawn from ChEMBL document CHEMBL3877241 (J Med Chem, 2016).
